This note sets out measurements from ChEMBL document CHEMBL1158705, “Dihydrochalcones from the leaves of Pieris japonica” (2005).

A short description of assay [1]: Inhibition of concanavalin A-induced mouse T cells proliferation assessed as [3H]TdR incorporation at 0.1 uM […]. The format is functional, T-cell. The procedure, abridged:
(§1)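 Mouse spleen cells (4 × 10^6/well) were cultured with test compound plus a selective stimulus: concanavalin A at 5 µg/mL for T cells, or E. coli LPS for B cells. Incubation was 48 h at 37 °C in 5% CO2, with a 0.25 µCi/well 3H-thymidine pulse over the final 6 h. Incorporated radioactivity was read by liquid scintillation, as the mean of triplicates, with Student t-test versus control.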

Assay [2] in a line: Inhibition of concanavalin A-induced mouse T cells proliferation assessed as [3H]TdR incorporation at 10 uM […]. The assay is classed as functional, T-cell. The procedure, abridged: as §1
A general note: Tetrazolium dyes change colour on reduction, which living cells bring about.

The nature of assay [3]: Inhibition of LPS-induced mouse B cells proliferation assessed as [3H]TdR incorporation at 0.1 uM […]. The format is functional. In short, it runs like this:
as §1

A short description of assay [4]: Inhibition of LPS-induced mouse B cells proliferation assessed as [3H]TdR incorporation at 1 uM […]. The format is functional. The procedure, abridged: as §1
A short description of assay [5]: Inhibition of concanavalin A-induced mouse T cells proliferation assessed as [3H]TdR incorporation at 1 uM […]. The format is functional, T-cell. In short, it runs like this:
as §1

Assay [6] can be described thus: Inhibition of LPS-induced mouse B cells proliferation assessed as [3H]TdR incorporation at 10 uM […]. The assay is classed as functional. In short, it runs like this:
as §1

In the case of `COc1c(O[C@@H]2O[C@H](CO)[C@@H](O)[C@H](O)[C@H]2O)cc(C(=O)CCc2ccc(O)cc2)cc1O[C@@H]1O[C@H](CO)[C@@H](O)[C@H](O)[C@H]1O`, the Activity in assay [1] is 84800 cpm; in assay [2] it was 74100 cpm; in assay [3], 30900 cpm; in assay [4], 22800 cpm; in assay [5] it was 74100 cpm; in assay [6], 24600 cpm.

As to `COc1cc(O)c(C(=O)CCc2ccc(O)c(O)c2)c(O[C@@H]2O[C@H](CO)[C@@H](O)[C@H](O)[C@H]2O)c1`, the Activity in assay [1] was found to be 66700 cpm; in assay [2], 33000 cpm; in assay [3] it was 22200 cpm; in assay [4], 22100 cpm; in assay [5] it was 71400 cpm; in assay [6] it was 24000 cpm.

`COc1cc(O)c(C(=O)CCc2ccc(O)cc2)c(O[C@@H]2O[C@H](CO)[C@@H](O)C(=O)[C@H]2O)c1`: the Activity in assay [1] stood at 38300 cpm; in assay [2], 32000 cpm; in assay [3], 34200 cpm; in assay [4] it was 35000 cpm; in assay [5], 26700 cpm; in assay [6], 16400 cpm.

Regarding `COc1cc(O)c(C(=O)CCc2ccc(O)cc2)c(O[C@@H]2O[C@H](CO)[C@@H](O)[C@H](O)[C@H]2OC(C)=O)c1`, the Activity in assay [1] was determined as 83300 cpm; in assay [2], 70100 cpm; in assay [3], 46600 cpm; in assay [4], 45000 cpm; in assay [5], 81600 cpm; in assay [6], 29800 cpm.

For the molecule `COc1cc(O)c(C(=O)CCc2ccc(O)cc2)c(O)c1` [ASEBOGENIN], the Activity in assay [1] worked out at 79300 cpm; in assay [2], 58400 cpm; in assay [3] it was 32500 cpm; in assay [4], 28300 cpm; in assay [5] it was 80300 cpm; in assay [6] it was 34100 cpm.

As for `COc1cc(O)c(C(=O)CCc2ccc(O)cc2)c(O[C@@H]2O[C@H](CO)[C@@H](O)[C@H](O)[C@H]2O)c1` [ASEBOTIN], the Activity was found to be 89800 cpm in assay [1]; 79600 cpm in assay [2]; 47400 cpm in assay [3]; 40700 cpm in assay [4]; 87200 cpm in assay [5]; 35200 cpm in assay [6].

With `O=C(CCc1ccc(O)cc1)c1c(O)cc(O)cc1O` [PHLORETIN], the Activity in assay [1] turned out to be 63900 cpm; in assay [2], 69400 cpm; in assay [3], 32700 cpm; in assay [4], 29300 cpm; in assay [5], 75700 cpm; in assay [6], 30700 cpm.

With `O=C(CCc1ccc(O)cc1)c1c(O)cc(O)cc1O[C@@H]1O[C@H](CO)[C@@H](O)[C@H](O)[C@H]1O` [PHLORIZIN], the Activity in assay [1] was determined as 36100 cpm; in assay [2] it was 33000 cpm; in assay [3] it was 33000 cpm; in assay [4] it was 32400 cpm; in assay [5], 35500 cpm; in assay [6] it was 30500 cpm.

For the molecule `COc1cc(O)c(C(=O)CCc2ccc(O)cc2)c(O)c1Cc1c(OC)cc(O)c(C(=O)CCc2ccc(O)cc2)c1O` [PIEROTIN A], the Activity in assay [1] amounted to 75400 cpm; in assay [2], 22600 cpm; in assay [3], 38100 cpm; in assay [4], 32700 cpm; in assay [5], 75000 cpm; in assay [6], 36500 cpm.

With `COc1cc(O)c(C(=O)CCc2ccc(O)cc2)c2oc3cc(O)c(O)cc3c12` [PIEROTIN B], the Activity worked out at 76200 cpm in assay [1]; 10800 cpm in assay [2]; 22800 cpm in assay [3]; 28600 cpm in assay [4]; 59000 cpm in assay [5]; 3940 cpm in assay [6].
